High-throughput results (PubChem)
Hits are enriched below; roughly 4.7% of the tested compounds scored in any of these assays.
RGS4 inh: human RGS4 inhibition | AID 463165 | P49798 | 310,000 compounds, 0.45% hits | HEK293 M3R/RGS4 inducible, Fluo-4 calcium flux; active compounds read high; triggered by carbachol at its EC20 | B-score at 10 µM;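 active means B-score, a plate-corrected calcium signal, over three deviations above library mean, with baseline fluorescence within five deviations of library mean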;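 further: RGS4 expression induced by doxycycline in cells with stable M3 receptor; B-score is computed from the integrated fluorescence ratio over baseline after carbachol; higher B-score means a larger calcium signal and so more RGS4 inhibition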
Target sequence (P49798 whole entry, looked up): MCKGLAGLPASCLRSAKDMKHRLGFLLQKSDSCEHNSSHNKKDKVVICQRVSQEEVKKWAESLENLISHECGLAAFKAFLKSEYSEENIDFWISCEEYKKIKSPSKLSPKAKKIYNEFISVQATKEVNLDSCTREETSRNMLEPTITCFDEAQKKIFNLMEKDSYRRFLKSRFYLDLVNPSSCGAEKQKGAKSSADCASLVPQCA
RGS4 pot: potentiators or activators of RGS4; 310,000 compounds, 0.92% hits; HEK293 M3R/inducible RGS4, carbachol calcium flux Fluo4; active compounds read low; B-score at 10 µM; AID 463111;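 active means B-score of the integrated calcium signal more than 4 SD below the library mean, with starting fluorescence not abnormally high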;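 further: negative B-score means reduced calcium response which marks RGS4 activation or potentiation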
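System: HEK293 FlpIn-TREx cells, stable M3R, doxycycline-inducible RGS4. Timing: overnight RGS4 induction, 30 min dye load 37 °C, 20 min compound RT. Also added: carbachol, ECmax concentration. Measured by: Fluo4 fluorescence kinetic imaging of calcium. Evaluation: integrated calcium ratio converted to B score.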
KCC2 mod: modulates chloride dependent transport by human KCC2; AID 1456; 190,000 compounds, 2.2% hits; B-score of Tl+ flux slope (higher = more flux/activation; lower = inhibition) at 10 µM; KCC2 cells, thallium flux FluoZin-2 fluorescence;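 active means thallium flux slope and its plate-corrected score both differing from the plate sample mean at a set confidence after two filtering rounds, in either direction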;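 further: slope of fluorescence scaled to starting intensity during 10 to 20 s after thallium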
MrgX1 ag: activates human MrgX1 receptor signaling | Q96LB2 | MrgX1-HEK293 cells, Fluo-4 calcium fluorescence, agonist mode; active compounds read high | B-score at 10 µM | 310,000 compounds, 0.44% hits;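 active means calcium response B-score plate-corrected fluorescence ratio at least 3 library SD, with starting fluorescence B-score inside 5 SD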
Target sequence (Q96LB2 whole entry, looked up): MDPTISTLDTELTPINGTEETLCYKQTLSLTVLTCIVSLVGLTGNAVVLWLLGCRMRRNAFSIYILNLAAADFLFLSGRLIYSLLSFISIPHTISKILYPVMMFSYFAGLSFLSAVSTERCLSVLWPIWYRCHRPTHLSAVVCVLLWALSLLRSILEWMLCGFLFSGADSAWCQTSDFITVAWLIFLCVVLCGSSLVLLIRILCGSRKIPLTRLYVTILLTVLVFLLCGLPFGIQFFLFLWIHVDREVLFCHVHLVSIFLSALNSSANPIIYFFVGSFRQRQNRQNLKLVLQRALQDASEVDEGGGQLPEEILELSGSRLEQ
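System – MrgX1-expressing HEK293 cells · Incubation – cells plated overnight, dye loaded 0.5 h 37 °C, 0.5 h room temperature · Technique – kinetic Fluo-4 NW fluorescence of intracellular calcium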
MrgX1 antag: blocks BAM8-22 activation of human MrgX1 receptor | Q96LB2 | MRGX1-HEK293 calcium flux, Fluo-4, BAM8-22 antagonism; active compounds read low | B-score at 10 µM | 310,000 compounds, 1.3% hits | AID 588676;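 active means calcium-response B-score plate-corrected more than 3 library SD below zero, starting fluorescence within 5 deviations, no agonist response on first addition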;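 further: peak minus trough fluorescence over baseline after final BAM8-22 challenge near maximal dose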
MrgX1 PAM: allosterically activates human MrgX1 receptor signaling. Q96LB2. MrgX1-HEK293, Fluo-4 calcium flux, FDSS; active compounds read high. B-score at 10 µM. 310,000 compounds, 0.63% hits;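 active means plate-corrected calcium response at least 3 library SD above typical, normal starting fluorescence, not activating the receptor alone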;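 further: compound read alongside a low EC10 to EC30 dose of BAM8-22 agonist; peak minus trough fluorescence over baseline measured at the second addition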
KCC2 secondary: confirmation of human KCC2 transport modulators | HEK293-KCC2, thallium flux, FluoZin2 fluorescence; active compounds read high | normalised thallium flux (F/F0 slope) at 10 µM | shares compounds with KCC2 mod | 3,700 compounds, 15% hits;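 active means thallium flux slope above the same plate's solvent-only control mean plus 3 SD; inconclusive means the two replicate wells disagree; inactive means no significant difference from solvent-only control wells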
KCC2 bumet counter: thallium flux despite bumetanide block in KCC2 cells, secondary assay 3; 3,700 compounds, 49% hits; normalized thallium flux at 10 µM; HEK293-KCC2 + bumetanide/ouabain, thallium flux FluoZin2; active compounds read high; AID 1714; shares compounds with KCC2 mod;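 active means thallium entry rate above the same plate's blocked-transporter control wells by more than 3 SD; inconclusive means the two repeat wells disagree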;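 further: raw slope of fluorescence over initial fluorescence between 10 and 20 s after thallium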
KCC2 sec2: KCC2 (human) modulation, second secondary assay; shares compounds with KCC2 mod; HEK293-KCC2, thallium flux FluoZin2 fluorescence; actives lie on both sides; F/F0 rise rate, 10–20 s post-thallium; normalized thallium flux at 10 µM; 3,700 compounds, 23% hits;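 active means thallium flux slope more than 3 SD above or below the plate's solvent-only control mean, mostly below; inconclusive means the two repeat wells disagreed; inactive means no significant shift from solvent-only controls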
HEK293 Tl flux: counter-screen for KCC2 modulators: effect in parental HEK293 cells; shares compounds with KCC2 mod; thallium flux FluoZin2, ouabain; baseline-ratio fluorescence slope, 10–20 s after thallium; thallium flux rate (normalised fluorescence) at 10 µM; 3,700 compounds, 46% hits; AID 1716;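 active means thallium flux rate significantly above the same plate's solvent-only control wells, beyond their mean plus 3 SD; inconclusive means the two replicate wells gave conflicting results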
KCC2 retest ouab: KCC2 (human) modulation, ouabain retest; shares compounds with KCC2 mod; HEK293-KCC2, thallium flux FluoZin2 fluorescence; bidirectional: low = inhibitor, high = activator; raw Tl+ flux slope (below DMSO = inhibition, above = activation) at 10 µM; 3,700 compounds, 48% hits; AID 1717;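 active means thallium flux slope beyond 3 SD from same-plate DMSO control mean in most replicates, usually higher, sometimes lower; inconclusive means repeat tests gave conflicting results; inactive means no significant difference from controls in most replicates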;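 further: slope of initial-normalized fluorescence between seconds 10 and 20 after thallium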
HEK counter2: parental HEK flux effect, counter-screen 2. 3,700 compounds, 33% hits. HEK293 parental, thallium flux FluoZin-2 fluorescence slope. thallium flux slope at 10 µM. shares compounds with KCC2 mod;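 active means thallium flux slope above the same plate's solvent-control mean plus 3 SD in both duplicate wells; inconclusive means duplicate wells that disagreed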;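 further: run without ouabain in cells lacking the KCC2 cotransporter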
Of the large screens only hits and unclear results are named; the others gave an inactive call (follow-up assays come after a bar, where shown).

CCOC(=O)CC1=NN(c2ccccc2)C(=O)/C1=C\c1ccc(OC)cc1OC	none
CC1CCN(C(=O)COC(=O)CCCN2C(=O)c3cccc4cccc(c34)C2=O)CC1	none (no result: KCC2 mod)
Cc1cccc(NC(=O)C2=C(O)c3ccccc3N(C)S2(=O)=O)c1	none
O/C(=C\c1ccc2ccccc2n1)c1ccc(O)cc1O	KCC2 mod -5.1 | KCC2 secondary 0.0058 | KCC2 bumet counter inactive | KCC2 sec2 inactive | HEK293 Tl flux inactive | KCC2 retest ouab 0.014 | HEK counter2 inactive
CCc1ccc(NC(=O)c2c(Cl)nc(C)c(Cl)c2C)cc1	KCC2 mod -4.2 | KCC2 secondary inactive | KCC2 bumet counter inactive | KCC2 sec2 0.025 | HEK293 Tl flux inconclusive | KCC2 retest ouab 0.016 | HEK counter2 inactive
CSc1nc(=S)cc(C)[nH]1	KCC2 mod 16 | KCC2 secondary inactive | KCC2 bumet counter 0.018 | KCC2 sec2 0.039 | HEK293 Tl flux 0.022 | KCC2 retest ouab 0.028 | HEK counter2 0.023
COC(=O)/C(=N/Nc1ccccc1)N1CCCc2ccccc21	none
COC(=O)N/N=C/c1ccccc1	none
Cc1ccc2sc(NNC(=O)C3COc4ccccc4O3)nc2c1C (configuration not stated)	KCC2 mod 6.5 (no result: RGS4 inh, RGS4 pot) | KCC2 secondary inactive | KCC2 bumet counter 0.042 | KCC2 sec2 inactive | HEK293 Tl flux 0.017 | KCC2 retest ouab inconclusive | HEK counter2 0.012
Cc1cccc(NC(=O)CCS(=O)(=O)c2cc3c(cc2Cl)NC(=O)CO3)c1	none (no result: KCC2 mod)
COCCN(CCOC)C(=O)c1ccc(SCc2ccc(C)cc2)c([N+](=O)[O-])c1	KCC2 mod -4.4 | KCC2 secondary inactive | KCC2 bumet counter inactive | KCC2 sec2 inactive | HEK293 Tl flux inactive | KCC2 retest ouab 0.015 | HEK counter2 inactive
O=[N+]([O-])c1ccc(NC2CCN(Cc3ccccc3)CC2)c([N+](=O)[O-])c1	KCC2 mod -5.2 | KCC2 secondary inactive | KCC2 bumet counter inactive | KCC2 sec2 0.022 | HEK293 Tl flux inactive | KCC2 retest ouab inconclusive | HEK counter2 inactive
O=C(NCc1ccco1)c1ccc(Br)c(S(=O)(=O)N2CCCCC2)c1	none (no result: KCC2 mod) | KCC2 secondary inactive | KCC2 bumet counter inactive | KCC2 sec2 inconclusive | HEK293 Tl flux inactive | KCC2 retest ouab inactive | HEK counter2 inactive
Cc1[nH]c2nc3ccccc3n2c(=O)c1CCC(C)C	none (no result: KCC2 mod)
CN(C(=O)C(=O)c1cn(CC(=O)N2CCCC2)c2ccccc12)C1CCCCC1	none (no result: KCC2 mod)
